In ChEMBL document CHEMBL1157851, “Design and synthesis of novel 3,4-disubstituted pyrazoles for nanomedicine applications against malignant gliomas” (Eur J Med Chem, 2010):

experiment: Cytotoxicity against human U87MG cells after 24 hrs by MTT assay; type: functional, cell-based, U-87MG ATCC; conditions: U-87 MG
Procedure, shortened: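 U87MG human glioblastoma cells were grown in EMEM with 10% FBS and 1% penicillin–streptomycin at 37 °C under humidified 5% CO₂, then seeded at 2 × 10³ cells/well. At about 50% confluence, cells were exposed to compounds at various concentrations (10 mmol/L DMSO stocks; DMSO control) for 24 h. MTT was then added for 3 h at 37 °C, formazan was dissolved in DMSO, and A540 was read. IC50 values are means of three experiments.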

SMILES | IC50 [µM]
COc1ccccc1C(=O)Nc1cn(-c2ccccc2)nc1-c1ccccc1 | 81
Cn1cc(NC(=O)CCCCCCCCCCCN)c(-c2ccccn2)n1 | 90
Cn1cc(NC(=O)CCCCCCCCCCO)c(-c2ccccn2)n1 | > 150
COc1ccccc1C(=O)Nc1cn(C)nc1-c1ccccn1 | 130
CCCCCCCCCCCC(=O)Nc1cn(C)nc1-c1ccccn1 | > 150
C[C@H](N)C(=O)Nc1cn(C)nc1-c1ccccn1 | > 150
Cn1cc(NC(=O)CCCCCCCCCCS)c(-c2ccccn2)n1 | > 150
O=C(CCCCCCCCCCO)Nc1cn(-c2ccccc2)nc1-c1ccccc1 | > 150
Cn1cc(NC(=O)c2ccccc2)c(-c2ccccn2)n1 | > 150
CCCCCCCCCCCC(=O)Nc1cn(-c2ccccc2)nc1-c1ccccc1 | 81
C[C@H](N)C(=O)Nc1cn(-c2ccccc2)nc1-c1ccccc1 | > 150
O=C(CCCCCCCCCCS)Nc1cn(-c2ccccc2)nc1-c1ccccc1 | 90
NCCCCCCCCCCCC(=O)Nc1cn(-c2ccccc2)nc1-c1ccccc1 | 77
O=C(Nc1cn(-c2ccccc2)nc1-c1ccccc1)c1ccccc1 | > 150
